Measured values published in article PMC5736457 (European journal of medicinal chemistry, 2017).
Like-named read-outs stand apart in the source and are kept apart here.

Tests used:
[1] = test system: MCF10A, the human breast epithelial cell line; experiment: MTT cell viability assay, normal MCF10A cells; format: cell-based; settings: 25 μM, 48 h
UACC903 melanoma cells = experiment: Live/Dead assay, UACC903 cells; format: cell-based, human
How it was run: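 2 × 10^5 cells incubated with test compound (25 and 50 μM) for 24 h at 37 °C. Cells then stained with 5 μM ethidium homodimer plus 5 μM calcein-AM for 30 min at 37 °C. Imaged by fluorescence microscopy: green esterase-retained calcein marks live cells, red marks membrane-damaged dead cells. Percentage of dead cells quantified from images.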

UACC903 cells = experiment: Annexin V and Caspase 3/7 activity assays; format: cell-based, human; settings: UACC903, 24 h; for cells positive for Annexin V, Caspase 3/7 activity and 7-AAD: concentration not stated at place (25 and 50 μM tested)
How it was run: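 UACC903 cells exposed to test compound at 25 and 50 μM for 24 h. Floating and adherent cells analysed on a Muse cell analyzer using two kits. The Annexin V/7-AAD kit sorts cells into live, early apoptotic (Annexin V+/7-AAD−), late apoptotic (double positive) and necrotic (7-AAD only) quadrants. The caspase-3/7 kit uses NucView, a DEVD-linked DNA dye released by active caspase 3/7, plus 7-AAD as dead-cell marker.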

[2] = test system: PARP, Bcl-2, Bcl-xL, Survivin in CHL-1 and UACC903 melanoma cells; experiment: Western blot of survival and apoptosis proteins; format: cell-based, human; settings: CHL-1 and UACC903, 24 h
How it was run: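 CHL-1 and UACC903 cells (2 × 10^6) treated with test compound at set concentrations for 24 h. Whole-cell lysates resolved by SDS-PAGE and transferred to PVDF. Blots probed for PARP, […], survivin and Bcl-xL, with β-actin as loading control, and detected by enhanced chemiluminescence.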

[3] = test system: CHL-1 and UACC 903 melanoma cells; experiment: MTT cell viability assay, values stated jointly for CHL-1 and UACC 903; format: cell-based; settings: Homo sapiens, read-out: IC50, CHL-1 and UACC 903 stated jointly in text
How it was run: (§1)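 Cells kept in DMEM with 10% FBS and penicillin/streptomycin at 37 °C. Seeded at 3,000 cells/well and treated in triplicate with a test compound series (0.5–25 μM for 48 h; 72 h exposure also run for CHL-1/UACC 903). MTT (5 mg/mL stock in PBS) added for 3 h at 37 °C, formazan dissolved in DMSO, absorbance read at 570 nm with 630 nm background subtracted. IC50 from non-linear curve fits.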

[4] = test system: 1205Lu and A375M cell lines; experiment: MTT cell viability assay, values stated jointly for 1205Lu and A375M; format: cell-based; settings: Homo sapiens, 48 h, read-out: IC50, 1205Lu and A375M stated jointly in text
How it was run: as §1

[5] = test system: cancer cell lines (UACC903, MCF-7 and MDA-MB-231); experiment: MTT cell viability at 25 μM, values stated jointly for cancer cell lines; format: cell-based; settings: 48 h, read-out: cell viability of cancer cell lines
[6] = test system: Panc-1, MDA-MB-231, MCF-7 and HCT116 cells; format: cell-based; settings: 48 h, read-out: IC50s against all the cell lines tested (Panc-1, MDA-MB-231, MCF-7, HCT116)
[7] = test system: CHL-1 (BRAF wild-type) melanoma cells; experiment: MTT cell viability assay, CHL-1 melanoma cells; format: cell-based; settings: Homo sapiens, CHL-1, 72 h, read-out: Melanoma cells IC50 (μM) CHL-1
[8] = test system: UACC 903 (BRAF-mutant) melanoma cells; experiment: MTT cell viability assay, UACC 903 melanoma cells; format: cell-based; settings: Homo sapiens, UACC-903, 72 h, read-out: Melanoma cells IC50 (μM) UACC 903

| SMILES | potency towards melanoma cells (UACC903) as compared to normal MCF10A cells [1] | cell death in Live/Dead assay, human melanoma cells (UACC903 melanoma cells; 25 μM concentration, cell line not specified at place) | necrotic death (cells only positive for 7-AAD) (UACC903 cells) | cells positive for Annexin V, Caspase 3/7 activity and 7-AAD (UACC903 cells) | PARP cleavage (Western blot) [2] | levels of anti-apoptotic proteins Bcl-2, Bcl-xL and Survivin (Western blot) [2] | IC50 ([3]; 48 h) [µM] | IC50 ([3]; 72 h) [µM] | IC50 [4] [µM] | viability at 25 µM [5] [%] | IC50 [6] [µM] | cell death in Live/Dead assay, UACC903 (UACC903 melanoma cells; 25 μM, 24 h) [%] | IC50 [7] [µM] | IC50 [8] [µM] |
| --- | --- | --- | --- | --- | --- | --- | --- | --- | --- | --- | --- | --- | --- | --- |
| O=C1NC(=S)NC(=O)C1=C/C=C/c1cccs1 [Compound 2b, 5-(3-Thiophen-2-yl-allylidene)-2-thioxo-dihydro-pyrimidine-4,6-dione] | three-fold more potent | 65–70% | not detected | More than 70% | induced PARP cleavage | reduced the levels of anti-apoptotic proteins Bcl-2, Bcl-xL and Survivin in a dose-dependent manner | 6.5 to 8.1 | 3.8 to 4 | 10.6 to 14.8 | 20 to 30 |  |  |  |  |
| O=C1NC(=S)NC(=O)C1=C/C=C/c1cccc2ccccc12 [Compound 2d, 5-(3-Naphthalen-1-yl-allylidene)-2-thioxo-dihydro-pyrimidine-4,6-dione] |  |  |  |  |  |  |  |  |  |  | 3.6 to 7.9 |  |  |  |
| O=C1NC(=S)N(c2ccccc2)C(=O)/C1=C/C=C/c1cccs1 [Compound 8b, 1-Phenyl-5-(3-thiophen-2-yl-allylidene)-2-thioxo-dihydro-pyrimidine-4,6-dione] | three-fold more potent |  | not detected | More than 70% | induced PARP cleavage | reduced the levels of anti-apoptotic proteins Bcl-2, Bcl-xL and Survivin in a dose-dependent manner | 6.5 to 8.1 | 3.8 to 4 | 10.6 to 14.8 | 20 to 30 |  | 25 |  |  |
| CCCS(=O)(=O)Nc1ccc(F)c(C(=O)c2c[nH]c3ncc(-c4ccc(Cl)cc4)cc23)c1F [PLX-4032, vemurafenib] |  |  |  |  |  |  |  |  |  |  |  |  | 13.7 ± 1.7 | 3.6 ± 1.1 |
